Results gathered from unrelated publications.
Compare with care: the assays were run in different laboratories.
MAL12: Alpha-glucosidase MAL12 (MAL12, Saccharomyces cerevisiae S288c, UniProt P53341)

| SMILES | target | effect on | mode | method | notes | IC50 [µM] |
| --- | --- | --- | --- | --- | --- | --- |
| Cn1c(=O)c2c(ncn2C)n(C)c1=O | Solute carrier family 22 member 6 (SLC22A6, Homo sapiens, UniProt Q4U2R8) | transporter uptake | inhibitor | radiometric | oocytes | 155 |
| Cc1cc([N+](=O)[O-])ccc1NC(=O)Cn1cc(CSc2nc3ccccc3cc2/C=N/NC(N)=S)nn1 | MAL12 | enzyme activity | inhibitor | – | – | 307 |
| COc1cc(C(c2c(O)c3ccccc3oc2=O)c2c(O)c3ccccc3oc2=O)ccc1OCc1cn(CC(=O)Nc2ccc([N+](=O)[O-])cc2)nn1 | MAL12 | enzyme activity | inhibitor | absorbance | – | 12.2 |
| Cc1cccc(NC(=O)Cn2cc(CSc3nc4ccccc4cc3/C=N/NC(N)=S)nn2)c1 | MAL12 | enzyme activity | inhibitor | – | – | 247 |
| Cc1ccc2[nH]c(=O)c(CNC3CCCCC3)cc2c1 | Alpha-1A adrenergic receptor (ADRA1A, Homo sapiens, UniProt P35348, I178V/M292L) | calcium signal | antagonist | – | – | 1.62 |
| CCOC(=O)[C@H]1O[C@@H]1C(=O)N[C@@H](CC(C)C)C(=O)NCCC(C)C | Cathepsin S (CTSS, Homo sapiens, UniProt P25774) | enzyme activity | inhibitor | fluorescence | – | 19.1 |
| C[C@@H]1O[C@@H](O[C@H]2[C@H](O[C@H]3CC[C@]4(C)[C@H]5CC=C6[C@@H]7CC(C)(C)CC[C@]7(C(=O)O[C@@H]7O[C@H](CO[C@@H]8O[C@H](CO)[C@@H](O[C@@H]9O[C@@H](C)[C@H](O)[C@@H](O)[C@H]9O)[C@H](O)[C@H]8O)[C@@H](O)[C@H](O)[C@H]7O)CC[C@@]6(C)[C@]5(C)CC[C@H]4C3(C)C)OC[C@H](O)[C@@H]2O)[C@H](O)[C@H](O)[C@H]1O | MAL12 | enzyme activity | inhibitor | – | – | 0.47 |
| COc1cc(C(c2c(O)c3ccccc3oc2=O)c2c(O)c3ccccc3oc2=O)ccc1OCc1cn(CC(=O)Nc2ccccc2C)nn1 | MAL12 | enzyme activity | inhibitor | absorbance | – | 50.2 |
| NC(=S)N/N=C/c1cc2ccccc2nc1SCc1cn(CC(=O)Nc2cccc([N+](=O)[O-])c2)nn1 | MAL12 | enzyme activity | inhibitor | – | – | 217 |
| C[C@@H]1O[C@@H](O[C@H]2[C@H](O[C@H]3CC[C@@]4(C)[C@@H](CC[C@]5(C)[C@@H]4CC=C4[C@@H]6CC(C)(C)CC[C@]6(C(=O)O[C@@H]6O[C@H](CO[C@@H]7O[C@H](CO)[C@@H](O[C@@H]8O[C@@H](C)[C@H](O)[C@@H](O)[C@H]8O)[C@H](O)[C@H]7O)[C@@H](O)[C@H](O)[C@H]6O)CC[C@]45C)[C@]3(C)CO)OC[C@H](O)[C@@H]2O)[C@H](O)[C@H](O)[C@H]1O | MAL12 | enzyme activity | inhibitor | – | – | 1.78 |
| COc1cc(C(c2c(O)c3ccccc3oc2=O)c2c(O)c3ccccc3oc2=O)ccc1OCc1cn(CC(=O)Nc2ccc(Br)cc2)nn1 | MAL12 | enzyme activity | inhibitor | absorbance | – | 81.7 |
| C[C@@H]1O[C@@H](O[C@H]2[C@H](O)[C@@H](O)[C@H](OC[C@H]3O[C@@H](OC(=O)[C@]45CCC(C)(C)C[C@H]4C4=CC[C@@H]6[C@@]7(C)CC[C@H](O[C@@H]8OC[C@H](O)[C@H](O)[C@H]8O)[C@@](C)(CO)[C@@H]7CC[C@@]6(C)[C@]4(C)CC5)[C@H](O)[C@@H](O)[C@@H]3O)O[C@@H]2CO)[C@H](O)[C@H](O)[C@H]1O | MAL12 | enzyme activity | inhibitor | – | – | 1.65 |
| Cc1ccccc1NC(=O)Cn1cc(CSc2nc3ccccc3cc2/C=N/NC(N)=S)nn1 | MAL12 | enzyme activity | inhibitor | – | – | 354 |
| Cc1ccc2oc(=O)cc(NCCO)c2c1 | Alpha-1A adrenergic receptor (ADRA1A, Homo sapiens, UniProt P35348, I178V) | calcium signal | antagonist | – | – | 331 |
| NC(=S)N/N=C/c1cc2ccccc2nc1SCc1cn(CC(=O)Nc2ccccc2)nn1 | MAL12 | enzyme activity | inhibitor | – | – | 379 |
| C=C1CC[C@]2(C(=O)O[C@@H]3O[C@H](CO[C@@H]4O[C@H](CO)[C@@H](O[C@@H]5O[C@@H](C)[C@H](O)[C@@H](O)[C@H]5O)[C@H](O)[C@H]4O)[C@@H](O)[C@H](O)[C@H]3O)CC[C@]3(C)C(=CC[C@@H]4[C@@]5(C)CC[C@H](O[C@@H]6OC[C@H](O)[C@H](O)[C@H]6O[C@@H]6O[C@@H](C)[C@H](O)[C@@H](O)[C@H]6O)C(C)(C)[C@@H]5CC[C@]43C)[C@@H]2C1 | MAL12 | enzyme activity | inhibitor | – | – | 0.74 |
| COc1cc(C(c2c(O)c3ccccc3oc2=O)c2c(O)c3ccccc3oc2=O)ccc1OCc1cn(CC(=O)Nc2ccccc2F)nn1 | MAL12 | enzyme activity | inhibitor | absorbance | – | 61.4 |
| Cc1cccc(NC(=O)Cn2cc(CSc3nc4ccccc4cc3/C=N/NC(N)=S)nn2)c1C | MAL12 | enzyme activity | inhibitor | – | – | 247 |
| C[C@@H]1O[C@@H](O[C@H]2[C@H](O[C@H]3CC[C@@]4(C)[C@@H](CC[C@]5(C)[C@@H]4CC=C4[C@@H]6CC(C)(C)CC[C@]6(C(=O)O)CC[C@]45C)[C@]3(C)CO)OC[C@H](O)[C@@H]2O)[C@H](O)[C@H](O)[C@H]1O | MAL12 | enzyme activity | inhibitor | – | – | 0.6 |
| COc1cc(C(c2c(O)c3ccccc3oc2=O)c2c(O)c3ccccc3oc2=O)ccc1OCc1cn(CC(=O)Nc2ccc(C)cc2)nn1 | MAL12 | enzyme activity | inhibitor | absorbance | – | 41.1 |
